Assay results from ChEMBL document CHEMBL3091291, “Synthesis and pharmacological characterization of benzenesulfonamides as dual species inhibitors of human and murine mPGES-1” (Bioorg Med Chem, 2013).

Columns and labels:
[1] = target: Prostaglandin G/H synthase 1 (Homo sapiens) (UniProt P23219); experiment: Inhibition of COX1 in human whole blood assessed as reduction in TXB2 production by measuring remaining activity at 100 uM after 1 hr by LC-MS/MS analysis
[2] = Cytotoxicity against IL-1beta/TNFalpha-stimulated human HeLa cells assessed as cell viability at 100 uM after 24 hrs by WST-1 assay; type: cell-based; conditions: IL-1beta/TNFalpha-stimulated HeLa cells, read-out: Activity
How it was run: (§1)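 HeLa cells seeded at 3 × 10³ per well in medium with 10% FCS, grown 24 h at 37 °C, then stimulated with IL-1b (1 ng/mL) + TNFa (5 ng/mL) and treated at the same time with compound (1, 10, 100 µM) or DMSO for 24 h. WST-1 reagent then added for 90–150 min; absorbance read at 450 nm against 620 nm reference.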

HeLa = experiment: Cytotoxicity against IL-1beta/TNFalpha-stimulated human HeLa cells assessed as cell viability up to 10 uM after 24 hrs by WST-1 assay; type: cell-based; how it was run: as §1
[3] = target: T1, Prostaglandin G/H synthase 1 (Ovis aries) (UniProt P05979); experiment: Inhibition of ovine COX1 using […] at 10 uM by LC-MS/MS analysis
T1 sequence (whole entry): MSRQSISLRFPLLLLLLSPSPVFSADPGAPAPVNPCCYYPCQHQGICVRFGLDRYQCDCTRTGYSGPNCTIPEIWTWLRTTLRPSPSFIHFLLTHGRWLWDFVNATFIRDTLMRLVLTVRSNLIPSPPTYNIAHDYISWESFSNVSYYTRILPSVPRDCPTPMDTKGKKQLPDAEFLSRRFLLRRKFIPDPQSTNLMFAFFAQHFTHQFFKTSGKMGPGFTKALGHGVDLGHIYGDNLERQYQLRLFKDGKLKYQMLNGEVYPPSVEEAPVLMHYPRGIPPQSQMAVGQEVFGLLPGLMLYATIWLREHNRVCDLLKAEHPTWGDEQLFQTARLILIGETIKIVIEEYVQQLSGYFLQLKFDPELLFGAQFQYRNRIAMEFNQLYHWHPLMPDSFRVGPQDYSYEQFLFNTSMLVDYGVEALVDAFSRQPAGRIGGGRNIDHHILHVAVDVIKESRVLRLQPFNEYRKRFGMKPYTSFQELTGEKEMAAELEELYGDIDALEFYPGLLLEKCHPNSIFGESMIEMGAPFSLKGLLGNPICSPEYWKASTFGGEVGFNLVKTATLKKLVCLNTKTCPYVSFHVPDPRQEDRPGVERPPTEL
How it was run: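 Ovine COX-1 and recombinant human COX-2 tested directly with a commercial COX inhibitor screening kit, following the manufacturer's protocol. COX-derived PGH₂ reduced with SnCl₂; the resulting PGE₂, PGD₂ and PGF₂a diluted in MeOH, spiked with deuterated internal standards and quantified by SPE and LC–MS/MS.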

[4] = target: T2, Prostaglandin G/H synthase 2 (Homo sapiens) (UniProt P35354); experiment: Inhibition of LPS-stimulated COX2 in human whole blood assessed as reduction in PGE2 production by measuring remaining activity at 100 uM preincubated for 15 mins followed by LPS addition measured after 24 hrs by LC-MS/MS analysis
T2 sequence (whole entry): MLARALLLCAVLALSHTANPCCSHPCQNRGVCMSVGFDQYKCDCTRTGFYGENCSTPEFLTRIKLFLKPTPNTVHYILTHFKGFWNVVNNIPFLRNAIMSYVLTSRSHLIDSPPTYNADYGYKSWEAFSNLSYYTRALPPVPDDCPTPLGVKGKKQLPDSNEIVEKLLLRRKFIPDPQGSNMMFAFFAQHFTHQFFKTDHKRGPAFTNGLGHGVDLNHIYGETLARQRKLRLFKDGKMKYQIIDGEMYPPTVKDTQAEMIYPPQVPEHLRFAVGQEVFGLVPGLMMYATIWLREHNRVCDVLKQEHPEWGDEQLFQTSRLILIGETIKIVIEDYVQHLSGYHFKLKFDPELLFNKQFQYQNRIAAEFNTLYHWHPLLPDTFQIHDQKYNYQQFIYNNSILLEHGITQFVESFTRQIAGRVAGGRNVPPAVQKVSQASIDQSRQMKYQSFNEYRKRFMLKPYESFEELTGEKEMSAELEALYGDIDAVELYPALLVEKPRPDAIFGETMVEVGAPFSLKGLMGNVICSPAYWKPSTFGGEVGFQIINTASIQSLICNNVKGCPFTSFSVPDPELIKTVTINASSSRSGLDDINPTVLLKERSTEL
How it was run: (§2)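 Heparinized human whole blood (500 µL) mixed with compound in DMSO, with acetylsalicylic acid added to block COX-1, held 15 min at 37 °C, then stimulated with LPS in autologous plasma to induce COX-2/mPGES-1. After 24 h at 37 °C, samples chilled 5 min on ice; plasma collected, prostaglandins extracted and measured by LC–MS/MS. Remaining activity given relative to vehicle control.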

[5] = target: T3, Prostaglandin E synthase (Mus musculus) (UniProt Q9JM51); experiment: Inhibition of mPGES-1 in Swiss mouse NIH/3T3 cells using PGH2 as substrate assessed as inhibition of IL-1beta/TNFalpha-stimulated PGE2 production at 5 uM preincubated for 30 mins followed by substrate addition measured after 1 min by LC-MS/MS analysis; type: cell-based
T3 sequence (whole entry): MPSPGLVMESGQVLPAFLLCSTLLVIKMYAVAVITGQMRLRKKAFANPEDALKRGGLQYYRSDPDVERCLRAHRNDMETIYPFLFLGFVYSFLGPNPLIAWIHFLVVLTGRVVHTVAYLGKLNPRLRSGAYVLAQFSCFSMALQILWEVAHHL
How it was run: (§3)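 Microsomal fraction from HeLa, NIH-3T3 or RAW 264.7 cells, obtained by sonication and ultracentrifugation, resuspended in 0.1 M KPi pH 7.4 with 2.5 mM reduced GSH. Protein at 0.15 mg/mL (HeLa, NIH) or 0.3 mg/mL (RAW) incubated with compound 30 min on ice. Reaction started with 20 µM PGH₂, stopped after 1 min with FeCl₂/citric acid. PGE₂ quantified by SPE and LC–MS/MS. IC50 from four-parameter logistic fit of increasing concentrations.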

[6] = target: T2, Prostaglandin G/H synthase 2 (Homo sapiens); experiment: Inhibition of LPS-stimulated COX2 in human whole blood assessed as reduction in PGF2alpha production by measuring remaining activity at 100 uM preincubated for 15 mins followed by LPS addition measured after 24 hrs by LC-MS/MS analysis; how it was run: as §2
[7] = target: T3, Prostaglandin E synthase (Mus musculus); experiment: Inhibition of mPGES-1 in mouse RAW264.7 cells using PGH2 as substrate assessed as inhibition of LPS-stimulated PGE2 production at 5 uM preincubated for 30 mins followed by substrate addition measured after 1 min by LC-MS/MS analysis; type: cell-based; how it was run: as §3

Chain of Prostaglandin G/H synthase 1 (Homo sapiens) (P23219 whole entry): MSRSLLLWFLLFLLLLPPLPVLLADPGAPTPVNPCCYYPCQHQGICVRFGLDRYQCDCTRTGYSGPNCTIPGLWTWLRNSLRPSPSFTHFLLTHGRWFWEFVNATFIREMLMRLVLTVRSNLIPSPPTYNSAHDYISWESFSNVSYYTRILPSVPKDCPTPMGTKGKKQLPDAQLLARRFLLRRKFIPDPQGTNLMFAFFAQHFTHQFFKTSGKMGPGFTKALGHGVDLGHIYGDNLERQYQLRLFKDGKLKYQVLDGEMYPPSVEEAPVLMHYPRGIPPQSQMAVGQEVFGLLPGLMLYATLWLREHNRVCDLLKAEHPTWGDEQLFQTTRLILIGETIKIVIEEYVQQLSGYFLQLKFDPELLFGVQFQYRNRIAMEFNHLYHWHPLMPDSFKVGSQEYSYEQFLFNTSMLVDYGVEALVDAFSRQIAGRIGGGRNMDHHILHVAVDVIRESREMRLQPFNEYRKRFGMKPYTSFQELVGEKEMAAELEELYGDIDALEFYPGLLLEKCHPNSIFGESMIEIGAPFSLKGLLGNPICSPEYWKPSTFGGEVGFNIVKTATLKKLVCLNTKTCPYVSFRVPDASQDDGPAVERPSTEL

| SMILES | Activity [1] | viability at 24 h, 100 µM [2] | Activity (HeLa) | inhibition [3] | Activity [4] | inhibition [5] | Activity [6] | inhibition [7] |
| --- | --- | --- | --- | --- | --- | --- | --- | --- |
| COc1ccc(CN(CC2CCCCC2)S(=O)(=O)c2ccc(C(=O)O)cc2)cc1 | 83.6% | 50% | Non-toxic | 10.3% | 39% | 48.5% | 114% | – |
| O=C(O)c1ccc(S(=O)(=O)N(Cc2ccccc2)Cc2ccc(Oc3ccccc3)cc2)cc1 | 92.4% | 50% | Non-toxic | 0.3% | 88.7% | 65.1% | 92.5% | 71.4% |
| O=C(O)c1ccc(S(=O)(=O)N(Cc2ccccc2)c2ccc(Oc3ccccc3)cc2)cc1 | 85.2% | 50% | Non-toxic | 12.4% | 66.8% | 71.2% | 86.8% | 74.7% |
| COc1ccc(CN(Cc2ccccc2)S(=O)(=O)c2ccc(C(=O)O)cc2)cc1 | 90% | 50% | Non-toxic | < 0% | 74.4% | 10.6% | 107% | 29.8% |
| O=C(O)c1ccc(S(=O)(=O)N(Cc2ccccc2)Cc2ccc(Nc3ccccc3)cc2)cc1 | 110% | 50% | Non-toxic | < 0% | 61.2% | 67.9% | 90.9% | – |
